Data taken from ChEMBL document CHEMBL1131442 (J Med Chem, 1998).

Tests used:
[1] = target: Cannabinoid receptor 2 (Mus musculus, UniProt P47936); assay: Binding affinity towards Cannabinoid receptor 2 from mouse spleen membranes using 0.8 nM [3H]CP-55940 as radioligand; format: tissue-based
In short: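 Mouse spleen membranes, no PMSF pretreatment (amidase absent). Each well held ~30 μg membrane in TME (25 mM Tris-HCl, 5 mM MgCl2, 1 mM EDTA, pH 7.4) with 0.1% fatty acid-free BSA, 0.8 nM [3H]CP-55,940 and varied analogue concentrations, 1 h. Bound ligand was collected on GF/C filters and counted by scintillation.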

[2] = target: T1, Cannabinoid receptor 1 (Rattus norvegicus, UniProt P20272); assay: Binding affinity towards cannabinoid receptor 1 from rat forebrain membranes in the presence of phenylmethanesulfonylfluoride (PMSF) using 0.8 nM [3H]CP-55940 as radioligand; set-up: species or system Membrane
T1 sequence (P20272 whole entry): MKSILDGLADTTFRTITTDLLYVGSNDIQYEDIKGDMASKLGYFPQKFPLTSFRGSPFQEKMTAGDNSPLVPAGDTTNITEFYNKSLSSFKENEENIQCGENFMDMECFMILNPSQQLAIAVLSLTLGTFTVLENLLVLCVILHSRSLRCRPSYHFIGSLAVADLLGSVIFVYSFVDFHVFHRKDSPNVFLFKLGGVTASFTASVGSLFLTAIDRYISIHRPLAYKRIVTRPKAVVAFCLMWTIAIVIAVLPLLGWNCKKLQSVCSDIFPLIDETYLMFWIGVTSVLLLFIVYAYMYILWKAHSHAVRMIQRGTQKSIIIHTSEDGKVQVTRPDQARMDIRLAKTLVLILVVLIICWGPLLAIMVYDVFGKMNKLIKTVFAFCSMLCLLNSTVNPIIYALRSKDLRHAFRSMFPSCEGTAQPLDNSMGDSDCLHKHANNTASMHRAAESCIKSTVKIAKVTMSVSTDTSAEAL

[3] = target: T1, Cannabinoid receptor 1; assay: Binding affinity towards cannabinoid receptor 1 from rat forebrain membranes in the absence of phenylmethanesulfonylfluoride (PMSF) using 0.8 nM [3H]CP-55940 as radioligand; set-up: species or system Membrane
In short: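 Rat forebrain membranes were used without PMSF treatment. Bound ligand was separated by filtration and counted by scintillation. IC50 from nonlinear regression was converted to Ki by Cheng–Prusoff.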

[4] = organism: Rattus norvegicus; assay: Maximal stimulation of [35S]GTP-gamma-S, binding in rat microsomal membranes expressed as Emax; format: functional
In short: (§1)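 Rat brain membranes (cerebellum removed) were sucrose-gradient purified. Membrane (40–50 μg protein) was incubated 1 h at 30 °C in 10 mM Tris, 100 mM NaCl, 5 mM MgCl2, 0.1% BSA with GDP, [35S]GTPγS and eight analogue concentrations. Nonspecific binding was defined with 10 μM GTPγS, and buffer alone set the baseline. Bound label was collected on GF/B filters and counted. Two experiments were run, each point in […].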

[5] = organism: Rattus norvegicus; assay: Effective concentration required for stimulation of [35S]GTP-gamma-S, binding in rat microsomal membranes; format: functional; in short: as §1
[6] = organism: Rattus norvegicus; assay: Effective concentration required for stimulation of [35S]GTP-gamma-S, binding in rat microsomal membranes expressed as log EC50; format: functional; in short: as §1

Sequence of Cannabinoid receptor 2 (P47936 whole entry): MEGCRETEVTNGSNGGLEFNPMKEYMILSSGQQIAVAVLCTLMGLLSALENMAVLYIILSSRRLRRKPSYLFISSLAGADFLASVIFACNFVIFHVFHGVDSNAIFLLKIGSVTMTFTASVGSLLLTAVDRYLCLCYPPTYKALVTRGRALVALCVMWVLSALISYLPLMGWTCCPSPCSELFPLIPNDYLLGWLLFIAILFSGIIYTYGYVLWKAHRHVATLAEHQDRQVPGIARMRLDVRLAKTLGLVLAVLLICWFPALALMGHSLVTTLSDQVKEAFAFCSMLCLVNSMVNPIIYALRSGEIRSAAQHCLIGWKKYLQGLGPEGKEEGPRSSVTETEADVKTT

CCCCC/C=C\C/C=C\C/C=C\C/C=C\CCCC(=O)NCCCCl
Ki [1]: 0.193 µM | Ki [2]: 25.6 nM | Ki [3]: 387 nM

CCCCC/C=C\C/C=C\C/C=C\C/C=C\CCCC(=O)N[C@H](C)CC
Ki [1]: 1.33 µM | Ki [2]: 73.6 nM | Ki [3]: 143 nM

CCCCC/C=C\C/C=C\CCCCCCCC(=O)N[C@H](C)CO
Ki [1]: 21 µM | Ki [2]: 21000 nM | Ki [3]: 21000 nM

CCCCC/C=C\C/C=C\C/C=C\C/C=C\CCCC(=O)NCCCl
Ki [1]: 0.195 µM | Ki [2]: 5.29 nM | Emax [4]: 162% | Ki [3]: 3400 nM | EC50 [5]: 420 nM

CCCCC/C=C\C/C=C\C/C=C\C/C=C\CCCCNC(=O)COC(C)=O
Ki [1]: > 10 µM | Ki [3]: 419 nM

CCCCC/C=C\C/C=C\C/C=C\C/C=C\CCCC(=O)N[C@H](C)CO [METHANANDAMIDE]
Ki [1]: 0.868 µM | Emax [4]: 148% | EC50 [5]: 330 nM

CCCCC/C=C\C/C=C\C/C=C\C/C=C\CCCC(=O)NC(C)CC (stereo not drawn)
Ki [1]: 2.2 µM | Ki [2]: 83.2 nM | Ki [3]: 158 nM

CCCCC/C=C\C/C=C\C/C=C\C/C=C\CCCC(=O)N[C@@H](C)CC
Ki [1]: 3.2 µM | Ki [2]: 287 nM

CCCCC/C=C\C/C=C\C/C=C\C/C=C\CCCC(=O)NCC(C)C
Ki [1]: 0.84 µM | Ki [2]: 90.2 nM | Ki [3]: 98.1 nM

CCCCC/C=C\C/C=C\C/C=C\C/C=C\CCCC(=O)NC(C)(C)C
Ki [1]: 1.14 µM | Ki [2]: 51.2 nM | Ki [3]: 105 nM

CCCCCCCC/C=C\CCCCCCCC(=O)NCCO [OLEOYLETHANOLAMIDE]
Ki [1]: 31 µM | Ki [3]: 44000 nM

CCCCC/C=C\C/C=C\CCCCCCCC(=O)NCCO [LINOLEOYLETHANOLAMIDE]
Ki [1]: 25 µM

Cc1c(C(=O)c2cccc3ccccc23)c2cccc3c2n1[C@H](CN1CCOCC1)CO3 [WIN-552122]
Emax [4]: 150% | EC50 [5]: 180 nM

CCCCC/C=C\C/C=C\CCCCCCCC1=NCCO1
Ki [1]: 20 µM

C=CCNC(=O)CCC/C=C\C/C=C\C/C=C\C/C=C\CCCCC
Ki [1]: 0.226 µM | Ki [2]: 9.91 nM | Ki [3]: 2980 nM

CCCCC/C=C\C/C=C\C/C=C\C/C=C\CCCC(=O)NC[C@H](C)O
Ki [1]: 0.771 µM | Ki [2]: 35.6 nM | Ki [3]: 110 nM

CCCCC/C=C\C/C=C\C/C=C\C/C=C\CCCC(=O)NCC(F)(F)F
Ki [1]: 0.718 µM | Ki [2]: 36.2 nM | Ki [3]: 2380 nM

CCCCCCCC/C=C\CCCCCCCC1=NCCO1
Ki [1]: 31 µM | Ki [3]: 14000 nM

C#CCNC(=O)CCC/C=C\C/C=C\C/C=C\C/C=C\CCCCC
Ki [1]: 0.29 µM | Ki [2]: 10.8 nM | Emax [4]: 143% | Ki [3]: 4900 nM | EC50 [5]: 100 nM | EC50 [6]: 20 mM

CCCCC/C=C\C/C=C\C/C=C\C/C=C\CCCC(=O)NCCF
Ki [1]: 0.908 µM | Ki [2]: 26.7 nM | Ki [3]: 4640 nM

CCCCCCCC/C=C\CCCCCCCC(=O)N[C@H](C)CO
Ki [1]: 26 µM | Ki [2]: 19000 nM | Ki [3]: 33000 nM

CCCCCCC(C)(C)c1ccc([C@@H]2C[C@H](O)CC[C@H]2CCCO)c(O)c1 [CP-55940]
Emax [4]: 145% | EC50 [5]: 100 nM | EC50 [6]: 20 mM

CCCCC/C=C\C/C=C\C/C=C\C/C=C\CCCC(=O)NC[C@@H](C)O
Ki [1]: 1.79 µM | Ki [2]: 130 nM | Ki [3]: 630 nM

CCCCC/C=C\C/C=C\C/C=C\C/C=C\CCCC1=N[C@H](C)CO1
Ki [1]: 6800 µM | Ki [3]: 679 nM

CCCCC/C=C\C/C=C\C/C=C\C/C=C\CCCC(=O)N[C@@H](C)CO
Ki [1]: 8.22 µM
